According to article PMC2633595 (Analytical biochemistry, 2008):
Entries after “also recorded” stand apart in the source; their conditions may differ. Like-named read-outs stand apart in the source and are kept apart here.

What was measured:
GST-Rab7 [1] = target: T1, GST-Rab7 (Canis lupus familiaris, UniProt P18067); type: binding, canine; conditions: competition with 100 nM BODIPY FL GTP, 1 mM EDTA buffer
Outline: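 Canine Rab7 GST fusion expressed in BL21(DE3) E. coli and glutathione-affinity purified. 1 µM protein loaded overnight at 4°C onto glutathione Superdex beads in HPS buffer (HEPES pH 7.5, KCl, NaCl, dodecyl maltoside) with 1 mM DTT, then washed. 10^4 beads incubated 2 h at 4°C with 100 nM BODIPY FL GTP plus unlabeled GDP or GTP-γ-S. Read by flow cytometry; fitted EC50 converted to Ki.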

GST-Rab7 [2] = target: T1, GST-Rab7; experiment: Kinetic assays; type: binding, canine; conditions: for koff: GST-Rab7, 1 mM EDTA buffer
GST-Rab7 [3] = target: T1, GST-Rab7; type: binding, canine; conditions: for maximal binding Bmax: GST-Rab7, 1 mM MgCl2
Outline: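 Canine GST-Rab7 from E. coli, glutathione-purified, loaded at 1 µM onto glutathione beads (4°C, overnight, HPS buffer, 1 mM DTT). 10^4 beads incubated 2 h at 4°C with 0–2 µM BODIPY FL GTP, GDP or GTP-γ-NH in 1 mM EDTA or 1 mM MgCl2. Diluted ≥10-fold and read by flow cytometry. Fluorescein calibration beads gave BODIPY/bead. Bmax and Kd from hyperbolic fit.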

GST-RhoA = GST-RhoA (Homo sapiens, UniProt P61586); type: binding; conditions: for maximal binding Bmax: 1 mM MgCl2; for Bmax / Kd: 1 mM MgCl2 buffer
GST-RhoA, sequence (P61586 whole entry): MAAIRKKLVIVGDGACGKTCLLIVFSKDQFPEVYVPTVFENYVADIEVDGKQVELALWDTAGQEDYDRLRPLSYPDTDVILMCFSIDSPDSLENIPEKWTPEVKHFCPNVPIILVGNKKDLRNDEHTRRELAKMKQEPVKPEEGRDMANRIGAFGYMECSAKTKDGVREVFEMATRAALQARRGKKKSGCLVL
Outline: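 GST-RhoA purified from E. coli. Loaded at 1 µM overnight at 4°C onto glutathione beads in HPS buffer with 1 mM DTT and 1 mM MgCl2, then washed twice. 10^4 beads incubated 2 h at 4°C with 0–2 µM BODIPY FL GTP or GTP-γ-NH in 1 mM MgCl2. Diluted ≥10-fold and read by flow cytometry. Signal calibrated to BODIPY/bead with fluorescein beads. Bmax and Kd from hyperbolic fit.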

Rab7 = conditions: nucleotide free system ref 11; cited from earlier work
[4] = GST-Rab7, 1 mM EDTA buffer, 2 h at 4°C

T1 sequence (P18067 whole entry, the tested form may be a part): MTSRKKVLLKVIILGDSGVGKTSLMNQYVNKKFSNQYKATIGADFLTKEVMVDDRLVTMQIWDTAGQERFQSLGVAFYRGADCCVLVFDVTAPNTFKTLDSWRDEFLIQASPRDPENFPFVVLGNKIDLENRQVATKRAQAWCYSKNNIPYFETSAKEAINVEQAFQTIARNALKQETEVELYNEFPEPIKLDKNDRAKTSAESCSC

Row | Molecule | Ki (GST-Rab7 [1]) | higher affinity of Rab7 for GDP relative to GTP (GST-Rab7 [3]; GST-Rab7) | koff (GST-Rab7 [2]) | Bmax (GST-Rab7 [3]; GST-Rab7, 1 mM EDTA buffer) | Kd (GST-Rab7 [3]; [4]) | maximal binding Bmax (GST-Rab7 [3]) | Bmax (GST-Rab7 [3]; GST-Rab7, 1 mM MgCl2 buffer) | Kd (GST-Rab7 [3]; GST-Rab7, 1 mM MgCl2 buffer) | maximal binding Bmax (GST-RhoA) | Bmax (GST-RhoA) | Kd (GST-RhoA) | further results
1 | Nc1nc2c(ncn2[C@@H]2O[C@H](COP(=O)(O)OP(=O)(O)O)[C@@H](O)[C@H]2O)c(=O)[nH]1 [GDP] | 13 ± 5 nM | 3 fold | – | – | – | – | – | – | – | – | – | slower dissociation rate of GDP (GST-Rab7 [2]; GST-Rab7, relative to GTP): 3 fold
2 | Nc1nc2c(ncn2[C@@H]2O[C@H](COP(=O)(O)OP(=O)(O)OP(O)(O)=S)[C@@H](O)[C@H]2O)c(=O)[nH]1 [GTP-γ-S] | 40 ± 10 nM | – | – | – | – | – | – | – | – | – | – | –
3 | BODIPY FL GDP 2′-(or-3′)-O-(N-(2-aminoethyl)urethane) | – | 3 fold | 2.3 ± 1.5 × 10^−3 sec^−1 | 2000 ± 400 10^3 BODIPY/bead | 54 ± 15 nM | – | – | – | – | – | – | –
4 | BODIPY FL GTP 2’-(or-3’)-O-(N-(2-aminoethyl)urethane | – | – | 7.0 ±3.0 × 10^−3 sec^−1 | 1600 ± 400 10^3 BODIPY/bead | 150 ± 62 nM | 650 × 10^3 fluorophores/bead | 650 ± 10 10^3 BODIPY/bead | 20 ± 5 nM | 700 × 10^3 fluorophores/bead | 700 ± 20 10^3 BODIPY/bead | 80 ± 10 nM | faster dissociation of GTP compared to GDP (GST-Rab7 [2]; GST-Rab7): 3 fold; t1/2 (observed on-rate half-time) (GST-Rab7 [2]; GST-Rab7, 1 mM EDTA, 50-500 nM BODIPY FL GTP): 11.1 ± 0.6 min; dissociation rate faster in the absence of Mg^2+ relative to Mg^2+ present (GST-Rab7 [2]; GST-Rab7, competed by excess unlabeled nucleotide): 7 times; koff Mg^2+ (GST-Rab7 [2]; GST-Rab7, with Mg^2+): 0.0013 s⁻¹; decrease in affinity in the absence of Mg^2+ (GST-Rab7 [3]; GST-Rab7): 8 fold; maximal binding (GST-Rab7 [3]; GST-Rab7, 1 mM EDTA): 1600 × 10^3 fluorophores/bead
5 | BODIPY FL GTP-γ-NH amide | – | – | – | – | – | 60 × 10^3 fluorophores/bead | 60 ± 5 10^3 BODIPY/bead | 70 ± 20 nM | 710 × 10^3 fluorophores/bead | 710 ± 15 10^3 BODIPY/bead | 95 ± 10 nM | binding to GST-Rab7 (in words) (GST-Rab7 [3]; GST-Rab7): unique inability; also recorded: marked inability to bind; lower binding affinity relative to BODIPY FL GTP (GST-Rab7 [3]; GST-Rab7, with Mg^2+): 90%
6 | methylanthraniloyl (mant) GTP | – | – | – | – | – | – | – | – | – | – | – | Kd (Rab7): 6 nM
